19 compounds from ChEMBL document CHEMBL3600364, “Modification of N-(6-(2-methoxy-3-(4-fluorophenylsulfonamido)pyridin-5-yl)-[1,2,4]triazolo[1,5-a]pyridin-2-yl)acetamide as PI3Ks inhibitor by replacement of the acetamide group with alkylurea” (Bioorg Med Chem, 2015) can be followed below.

A short description of data set [1]: Acute toxicity in po dosed mouse. The format is organism-based. Conditions: in vivo. In a few lines:
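Mouse acute oral toxicity (20.1 ± 1.9 g) by up-and-down procedure per OECD guideline 425. Compound dissolved in NMP, diluted with PEG400 and H2O (NMP/PEG400/H2O 1:8:1 v/v), given orally. Starting dose 50 mg/kg or 100 mg/kg depending on compound, slope factor sigma 0.12. Dosing stopped per AOT425StatPgm stopping rules.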

The subject of data set [2] is U-87 MG. Nature of the data set: Cytotoxicity against human U87MG cells after 72 hrs by MTT assay. The format is functional, cell-based, U-87MG ATCC. An outline of the steps:
(§1)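 Cells (1500–4000/well) were plated for 24 h, then exposed to serial concentrations for 72 h at 1% DMSO final. MTT was added for 4 h, formazan dissolved in DMSO, and OD read at 490 nm. IC50 (μM) came from three experiments run in triplicate.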
Background: Formazan colour is commonly taken as a measure of viable cells.

The subject of data set [3] is HCT-116. As to the kind of experiment: Cytotoxicity against human HCT116 cells after 72 hrs by MTT assay. The format is functional, cell-based. Conditions: HCT-116, 72 h. In a few lines: as §1
Data set [4] relates to A549. Nature of the data set: Cytotoxicity against human A549 cells after 72 hrs by MTT assay. It counts as functional, cell-based. Conditions: A549, 72 h. In a few lines:
as §1

In data set [5] the test system is MCF7. Nature of the data set: Cytotoxicity against human MCF7 cells after 72 hrs by MTT assay. The format is functional, cell-based. Conditions: MCF7, 72 h. In a few lines:
as §1

Data set [6] is described as follows: Ratio of compound LD50 to compound B LD50 for po dosed mouse. The format is ADME, organism-based. Conditions: in vivo.
The target of data set [7] is T1, Phosphatidylinositol 4,5-bisphosphate 3-kinase catalytic subunit alpha isoform (Homo sapiens, UniProt P42336). As to the kind of experiment: Inhibition of PI3Kalpha (unknown origin) assessed as reduction of ATP level after 40 mins by luciferase based luminescence assay.
T1 sequence (P42336 whole entry, canonical isoform): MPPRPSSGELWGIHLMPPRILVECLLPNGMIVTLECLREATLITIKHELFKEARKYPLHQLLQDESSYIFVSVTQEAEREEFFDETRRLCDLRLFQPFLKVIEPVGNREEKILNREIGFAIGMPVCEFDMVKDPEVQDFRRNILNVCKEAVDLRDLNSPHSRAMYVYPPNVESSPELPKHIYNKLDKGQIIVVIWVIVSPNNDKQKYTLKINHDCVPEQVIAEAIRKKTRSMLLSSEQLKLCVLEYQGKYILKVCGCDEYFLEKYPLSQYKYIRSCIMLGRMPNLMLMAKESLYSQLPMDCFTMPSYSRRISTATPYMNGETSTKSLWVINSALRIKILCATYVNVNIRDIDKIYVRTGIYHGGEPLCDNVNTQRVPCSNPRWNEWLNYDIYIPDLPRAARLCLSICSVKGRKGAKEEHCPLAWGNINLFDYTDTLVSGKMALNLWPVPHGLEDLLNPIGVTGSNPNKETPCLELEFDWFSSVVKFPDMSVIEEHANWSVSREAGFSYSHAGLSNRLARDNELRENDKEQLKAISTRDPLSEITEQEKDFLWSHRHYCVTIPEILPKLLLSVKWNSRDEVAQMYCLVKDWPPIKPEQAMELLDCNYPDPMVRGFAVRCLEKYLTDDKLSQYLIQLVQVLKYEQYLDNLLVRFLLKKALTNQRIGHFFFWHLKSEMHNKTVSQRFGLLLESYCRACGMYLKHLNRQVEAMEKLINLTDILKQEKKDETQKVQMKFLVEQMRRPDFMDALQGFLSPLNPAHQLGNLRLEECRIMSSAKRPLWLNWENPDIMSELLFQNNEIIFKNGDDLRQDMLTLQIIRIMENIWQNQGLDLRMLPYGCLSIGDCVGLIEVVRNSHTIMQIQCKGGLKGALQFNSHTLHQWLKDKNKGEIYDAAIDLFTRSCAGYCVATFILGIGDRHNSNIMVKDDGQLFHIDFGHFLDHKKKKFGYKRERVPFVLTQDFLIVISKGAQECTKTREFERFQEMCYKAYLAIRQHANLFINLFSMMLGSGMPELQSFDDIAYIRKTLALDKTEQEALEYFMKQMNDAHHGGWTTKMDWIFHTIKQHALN
In data set [8] the test system is CCRF S-180. As to the kind of experiment: Antitumor activity against mouse S180 cells xenografted in mouse assessed as inhibition of tumor growth at 5 mg/kg, po […] for 8 days relative to control. As to conditions: CCRF S-180, po, 192 h, read-out: GI. The format is functional. In a few lines: (§2)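 Mice (20.3 ± 1.6 g) were given 3×10^6 S180 cells subcutaneously in the flank and randomized the next day into groups of 8. Dosing was oral, once daily for 8 days, in NMP/PEG400/H₂O (1:6:3), with a solvent-only group as control. Body weight was recorded daily. On day 9, tumors were excised and weighed, and tumor-weight inhibitory ratio was calculated.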

Data set [9] addresses T2, Phosphatidylinositol 4,5-bisphosphate 3-kinase catalytic subunit delta isoform (Homo sapiens, UniProt O00329).
T2 sequence (O00329 whole entry): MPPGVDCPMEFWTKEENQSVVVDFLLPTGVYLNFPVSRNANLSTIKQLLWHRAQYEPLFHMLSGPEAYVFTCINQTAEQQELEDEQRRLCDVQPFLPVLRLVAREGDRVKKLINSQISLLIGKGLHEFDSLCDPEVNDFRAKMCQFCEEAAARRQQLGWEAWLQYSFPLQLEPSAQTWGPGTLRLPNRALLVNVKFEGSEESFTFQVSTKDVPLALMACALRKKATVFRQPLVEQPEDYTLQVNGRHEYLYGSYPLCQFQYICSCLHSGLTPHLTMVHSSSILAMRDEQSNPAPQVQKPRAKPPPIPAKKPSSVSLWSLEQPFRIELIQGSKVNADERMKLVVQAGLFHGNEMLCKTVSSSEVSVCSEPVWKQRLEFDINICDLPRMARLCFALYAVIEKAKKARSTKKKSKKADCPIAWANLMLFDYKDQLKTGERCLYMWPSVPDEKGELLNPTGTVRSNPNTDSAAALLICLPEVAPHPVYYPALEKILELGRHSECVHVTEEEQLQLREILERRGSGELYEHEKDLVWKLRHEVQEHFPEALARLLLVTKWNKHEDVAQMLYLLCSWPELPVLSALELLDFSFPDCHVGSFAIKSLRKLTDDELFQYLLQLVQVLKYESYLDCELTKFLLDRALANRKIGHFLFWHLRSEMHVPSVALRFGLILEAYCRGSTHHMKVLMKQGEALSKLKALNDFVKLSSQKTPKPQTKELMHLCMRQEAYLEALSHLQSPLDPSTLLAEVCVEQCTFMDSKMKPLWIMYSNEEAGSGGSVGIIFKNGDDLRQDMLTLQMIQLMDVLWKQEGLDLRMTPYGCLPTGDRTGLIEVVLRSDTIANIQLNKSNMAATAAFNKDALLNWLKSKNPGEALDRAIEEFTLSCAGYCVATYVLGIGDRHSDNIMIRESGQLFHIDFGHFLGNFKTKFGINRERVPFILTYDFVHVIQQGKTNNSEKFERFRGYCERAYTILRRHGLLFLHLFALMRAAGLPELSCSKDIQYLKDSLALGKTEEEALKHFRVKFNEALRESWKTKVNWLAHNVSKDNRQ
As to the kind of experiment: Inhibition of PI3Kdelta (unknown origin) assessed as reduction of ATP level after 40 mins by luciferase based luminescence assay. An outline of the steps: (§3)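 Each enzyme was tested separately: PI3Kα (p110α/p85α), β (p110β/p85α), γ (p110γ/PIK3R5), δ (p110δ/p85α) or mTOR, with L-α-phosphatidylinositol substrate. […] was measured by luciferase luminescence. Inhibition was normalized to no-compound and no-enzyme controls, and IC50 obtained from dose-response fits.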

Data set [10] has as its target T1, Phosphatidylinositol 4,5-bisphosphate 3-kinase catalytic subunit alpha isoform. As to the kind of experiment: Ratio of BEZ235 IC50 to compound IC50 for PI3Kalpha (unknown origin) assessed as reduction of ATP level after 40 mins by luciferase based luminescence assay.
The test system of data set [11] is CCRF S-180. As to the kind of experiment: Antitumor activity against mouse S180 cells xenografted in mouse assessed as inhibition of tumor growth at 30 mg/kg, po […] for 8 days relative to control. The format is functional. Conditions: CCRF S-180, po, 192 h, read-out: GI. An outline of the steps: as §2
Data set [12] has as its system CCRF S-180. Nature of the data set: Antitumor activity against mouse S180 cells xenografted in mouse assessed as inhibition of tumor growth at 10 mg/kg, po […] for 8 days relative to control. Conditions: CCRF S-180, po, 192 h, read-out: GI. The format is functional. In a few lines: as §2
Data set [13] has as its system Mus musculus. Nature of the data set: Toxicity in mouse S180 cells xenografted in mouse assessed as change in body weight at 5 to 30 mg/kg, po qd for 8 days. The format is organism-based, CCRF S-180. As to conditions: in vivo, 192 h. In a few lines:
as §2

In data set [14] the target is Serine/threonine-protein kinase mTOR (Homo sapiens, UniProt P42345). As to the kind of experiment: Inhibition of mTOR (unknown origin) assessed as reduction of ATP level after 40 mins by luciferase based luminescence assay. In a few lines:
as §3

Data set [15] deals with HCT-116. As to the kind of experiment: Ratio of BEZ235 IC50 to compound IC50 for human HCT116 cells. The format is functional.

SMILES strings stand for the structures. pIC50: −log10 of the molar value.

For `CCCNC(=O)Nc1nc2ccc(-c3cnc(OC)c(NS(=O)(=O)c4ccc(F)cc4)c3)cn2n1`, the LD50 in [1] came to 156 mg/kg. Also, the negative logarithm of the IC50 (pIC50) in [2] was 6.38; in [3] it was 6.82; in data set [4] it was 6.66; in [5], 6.44. Besides, the selectivity ratio in [6] was found to be 5.
Turning to `Cn1c(=O)n(-c2ccc(C(C)(C)C#N)cc2)c2c3cc(-c4cnc5ccccc5c4)ccc3ncc21` [DACTOLISIB], the pIC50 in data set [2] was 6.11; in data set [3], 6.54; in data set [4] it was 6.55; in [5] it was 6.59.
Compound `CCN(CC)CCNC(=O)Nc1nc2ccc(-c3cnc(OC)c(NS(=O)(=O)c4ccc(F)cc4)c3)cn2n1` registered an LD50 in data set [1] of 513 mg/kg. Also, the pIC50 in data set [2] was 6.14; in data set [7] it was 7.85; in [3] it was 6.74; in data set [4], 6.12; in data set [9], 7.92; in data set [5] it was 6.43. Besides, the pIC50 in data set [14] was 6.91. For the same compound, the inhibition in vivo at 5 mg/kg in data set [8] worked out at 37.3%. The Ratio IC50 in data set [10] is 3. In data set [11], the inhibition in vivo at 30 mg/kg was determined as 53.6%. In addition, the inhibition in vivo at 10 mg/kg in data set [12] was 49%. In data set [13], the Activity entry is “Non-toxic”. Besides, in data set [6], the selectivity ratio is 18.
With `COc1ncc(-c2ccc3nc(NC(=O)NCCN(C)C)nn3c2)cc1NS(=O)(=O)c1ccc(F)cc1`, the pIC50 in data set [2] was 6.01; in data set [3], 6.66; in [4], 6.10; in data set [5] it was 6.25.
Regarding `CCN(CC)CCNC(=O)Nc1nc2ccc(-c3cnc(OC)c(NS(=O)(=O)c4ccc(Cl)cc4)c3)cn2n1`, the pIC50 in [2] is 6.12; in data set [3] it was 6.92; in data set [4], 6.17; in data set [5], 6.17.
With `COc1ncc(-c2ccc3nc(NC(=O)N(C)C)nn3c2)cc1NS(=O)(=O)c1ccc(F)cc1`, the pIC50 in data set [2] was 5.75; in [3] it was 6.12; in [4], 5.92; in [5] it was 5.81.
The like results for `COc1ncc(-c2ccc3nc(NC(=O)NCC(=O)N4CCCC4)nn3c2)cc1NS(=O)(=O)c1ccc(F)cc1` were, in that order, 6.00, 6.85, 5.66 and 5.67.
On the same counts, the results for `COc1ncc(-c2ccc3nc(NC(=O)NCCN4CCCCC4)nn3c2)cc1NS(=O)(=O)c1ccc(F)cc1` are 5.97, 6.82, 6.21 and 6.70.
For `COc1ncc(-c2ccc3nc(NC(=O)NCCN4CCCC4)nn3c2)cc1NS(=O)(=O)c1ccc(F)cc1`, the pIC50 was 5.95 in data set [2], 6.64 in data set [3], 6.02 in data set [4] and 6.42 in data set [5].
On the same counts, the results for `COc1ncc(-c2ccc3nc(NC(=O)NCC(=O)N4CCCCC4)nn3c2)cc1NS(=O)(=O)c1ccc(F)cc1` are 6.13, 6.89, 5.69 and 6.24.
For `CNC(=O)Nc1nc2ccc(-c3cnc(OC)c(NS(=O)(=O)c4ccc(F)cc4)c3)cn2n1`, the pIC50 in data set [2] is 6.19; in [3], 6.74; in [4] it was 6.64; in [5], 6.60.
In the case of `COc1ncc(-c2ccc3nc(NC(=O)NCCN4CCN(C)CC4)nn3c2)cc1NS(=O)(=O)c1ccc(F)cc1`, the pIC50 in data set [2] is 6.12; in data set [3], 6.59; in data set [4], 5.98; in [5] it was 6.30.
The like results for `CCN(CC)CCNC(=O)Nc1nc2ccc(-c3cnc(OC)c(NS(=O)(=O)c4ccc(F)cc4F)c3)cn2n1` were, in that order, 5.97, 6.85, 6.01 and 6.13.
Take `COc1ncc(-c2ccc3nc(NC(C)=O)nn3c2)cc1NS(=O)(=O)c1ccc(F)cc1`: the LD50 in [1] was determined as 28 mg/kg.
In the case of `CCN(CC)CCNC(=O)Nc1nc2ccc(-c3cnc(OC)c(NS(=O)(=O)c4ccc(C)cc4)c3)cn2n1`, the pIC50 in data set [2] is 6.17; in [3] it was 6.77; in data set [4] it was 6.14; in data set [5] it was 6.39.
In the case of `COc1ncc(-c2ccc3nc(NC(=O)N4CCCC4)nn3c2)cc1NS(=O)(=O)c1ccc(F)cc1`, the pIC50 in data set [2] is 5.77; in [3], 5.89; in data set [4], 5.45; in data set [5], 5.78.
As for `COc1ncc(-c2ccc3nc(NC(=O)NC4CC4)nn3c2)cc1NS(=O)(=O)c1ccc(F)cc1`, the 50% lethal dose (LD50) in data set [1] was found to be 118 mg/kg. The pIC50 in [2] was 6.27; in [7] it was 8.15; in data set [3], 7.05; in [4], 6.68; in data set [9], 7.80; in data set [5] it was 6.52. Besides, the pIC50 in data set [14] was 6.56. Also, the Ratio IC50 in data set [10] was 8; in [15] it was 3. Besides, in data set [6], the selectivity ratio was found to be 4.
As for `COc1ncc(-c2ccc3nc(NC(=O)NCC(=O)N4CCOCC4)nn3c2)cc1NS(=O)(=O)c1ccc(F)cc1`, the pIC50 in data set [2] is 5.49; in data set [3] it was 6.31; in [4] it was 5.59; in data set [5], 6.20.
On the same counts, the results for `COc1ncc(-c2ccc3nc(NC(=O)NCCN4CCOCC4)nn3c2)cc1NS(=O)(=O)c1ccc(F)cc1` are 6.25, 6.89, 6.38 and 6.68.

What is called LD50 is the dose expected to kill half of the subjects tested. Low values mean a more toxic substance, high ones a less toxic substance. One may read the pIC50 as the IC50 on a negative log10 scale, so that one unit is a factor of ten.
